MBD2 DNA inh: inhibitors of MBD2 binding to methylated DNA, primary screen, biochemical, TR-FRET, DNA-binding domain, human; AID 686964, 2013; inhibition, % at 4.4 µM; Methyl-CpG-binding domain protein 2 (Homo sapiens), Q9UBB5; hit rate 0.31% among 370,000; MBD2 binding to methylated oligonucleotide; in the data active = inhibition above about 13%
Casp6 inh: human caspase-6 inhibitors, primary screen, biochemical, VEID-R110 fluorescence, single point, set 2. purified caspase-6, Z-VEID-R110 cleavage fluorescence. hit rate 0.53% among 350,000. inhibition, % at 12.5 µM;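 active = mean inhibition across replicates at least about 35%, with every replicate also reaching that limit, limit read from the data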;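 note: 0% = median of neutral control wells and 100% = no fluorescence left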
UHRF1 MBD2 ctr: UHRF1 methylated DNA binding inhibitors, primary screen, counter-screen for MBD2 inhibitor project, biochemical, TR-FRET, human UHRF1, single concentration; inhibition, % at 4.4 µM; hit rate 0.75% among 370,000; E3 ubiquitin-protein ligase UHRF1 (Homo sapiens), Q96T88; UHRF1 binding to methylated oligo; in the data active = inhibition above about 21%;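 note: UHRF1 SRA domain binding a hemimethylated CpG hairpin DNA probe; 0% = median of test compound wells and 100% = reference inhibitor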
NSD2 HMT inh: NSD2 histone methyltransferase inhibitors, primary screen, biochemical, AlphaScreen, single concentration, set 2; Histone-lysine N-methyltransferase NSD2 (Homo sapiens), O96028; NSD2 peptide methylation, 120 min; inhibition, % at 12.5 µM; hit rate 0.54% among 310,000; AID 743445, 2014; in the data active = inhibition above about 50%
TDP2 absorb: human TDP2 enzyme inhibitors, primary screen, biochemical, epi absorbance, recombinant enzyme | T5PNP hydrolysis, p-nitrophenol absorbance 415 nm | inhibition, % at 12.8 µM | hit rate 0.34% among 370,000;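 active = inhibition above the mean of all tested compounds plus 3 SD, set per campaign, cut at about 25% in these data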;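 note: 0% = DMSO with enzyme and 100% = buffer with substrate but no TDP2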
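System – recombinant human TDP2 · Quantity – TDP2 enzyme at 120 nM final · Doses – single concentration, 12.8 µM nominal, with 1% DMSO · Incubation – 2 h at 37 °C · Measured by – epi absorbance of p-nitrophenol freed from T5PNP by hydrolysis · Read-out – % inhibition relative to enzyme-containing and enzyme-free wells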
LEDGF integ inh: blockers of LEDGF/p75-dependent integrase strand transfer – biochemical, TR-FRET, high throughput, primary screen | AID 743269, 2014 | hit rate 0.64% among 370,000 | inhibition, % at 3.7 µM | HIV-1 integrase (with human LEDGF/p75) | TR-FRET IN-LEDGF/p75 DNA integration, Eu/Cy5;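 active = inhibition above the screen-wide mean plus 3 SD, cut at about 13% in these data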;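 note: signal is the Cy5 over europium emission ratio at 671 and 618 nm; 0% = plate median of compound wells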
Alpha artifact: AlphaScreen signal interference with preloaded methylated product, dose response, artefact control for NSD2 inhibitor project, biochemical, cherry-picked samples; shares compounds with NSD2 HMT inh; AC35, µM (doses to about 10 µM), for inactives: at the highest dose activity change, negative = signal loss; AID 1053174, 2014; hit rate 9.4% among 1,500; AlphaScreen artifact counterscreen, preloaded methylated H4 peptide; call rule not given here
An asterisk follows results filed as active. This is a sample that favours compounds with a hit; in the whole collection about 1.8% have one here.

CCC(=O)Nc1ccc2c(c1)C(=O)N(C)[C@H]1CC[C@@H](CC(=O)NCCCN(C)C)O[C@H]1CO2 was read as Casp6 inh -1.
For COc1ccc(/C=N/NC(=O)c2nn(-c3ccc(Cl)cc3)c(=O)c3c(N)scc23)cc1 the results were MBD2 DNA inh -2, UHRF1 MBD2 ctr 8, NSD2 HMT inh 2, TDP2 absorb 12 and LEDGF integ inh 11.
For Cc1nc(-[n+]2nc(-c3ccncc3)nn2-c2ccccc2)sc1C the results were MBD2 DNA inh 0, Casp6 inh 16, UHRF1 MBD2 ctr 12, NSD2 HMT inh 69*, TDP2 absorb -5, LEDGF integ inh -6 and Alpha artifact 2.1µM*.
CCNC(=O)[C@H]1[C@H](CO)[C@H]2Cn3c(ccc(C4=CCCC4)c3=O)[C@@H]1N2Cc1cccnc1 was read as Casp6 inh -6.
Screening COc1ccccc1NC(=O)N1CCN(c2ccc3nnc(-c4ccc(F)cc4)n3n2)CC1 returned MBD2 DNA inh -6, Casp6 inh -3, UHRF1 MBD2 ctr -12, TDP2 absorb -4 and LEDGF integ inh 5.
Screening COc1c(F)c(F)c(C(=O)Nc2cccc(Cl)c2N2CCOCC2)c(F)c1F returned MBD2 DNA inh -2, UHRF1 MBD2 ctr 1, NSD2 HMT inh 56*, TDP2 absorb 4, LEDGF integ inh 0 and Alpha artifact 0%.
CCCCN(CC)CCNC(=O)CN(C)S(=O)(=O)c1ccc2c(c1)c(=O)n(C)c(=O)n2C was read as MBD2 DNA inh 3, UHRF1 MBD2 ctr 1, NSD2 HMT inh 61*, TDP2 absorb -2, LEDGF integ inh 2 and Alpha artifact -4%.
For CC(=O)Nc1ccc(S(=O)(=O)NCCSCc2c(Cl)cccc2Cl)cc1 the results were MBD2 DNA inh 4, UHRF1 MBD2 ctr 2, NSD2 HMT inh 123*, TDP2 absorb -10, LEDGF integ inh -2 and Alpha artifact -4%.
CN(C)CCCC1Sc2ccccc2Sc2ccccc21 (stereo not drawn) was read as MBD2 DNA inh 0, Casp6 inh -26, UHRF1 MBD2 ctr 2, NSD2 HMT inh 22, TDP2 absorb 6 and LEDGF integ inh 5.
Cc1ccc(C)c(SCC(=O)NCc2ccco2)c1 was read as MBD2 DNA inh -2, UHRF1 MBD2 ctr -1, NSD2 HMT inh 3, TDP2 absorb -3 and LEDGF integ inh -4.
For O=C(COC(=O)c1ccc([N+](=O)[O-])s1)NCCc1ccccc1 the results were Casp6 inh 99*, NSD2 HMT inh 58* and Alpha artifact -1%.
Screening COc1ccc(OCCOC(=O)Nc2ccccc2)cc1 returned MBD2 DNA inh -5, UHRF1 MBD2 ctr 1, NSD2 HMT inh 0, TDP2 absorb 0 and LEDGF integ inh 0.
`CC(C)(C)c1cc[n+](C2=C([O-])c3ccccc3C(=O)/C2=N\S(=O)(=O)c2cccs2)cc1` gave MBD2 DNA inh -10, Casp6 inh 33, UHRF1 MBD2 ctr -2, NSD2 HMT inh 62*, TDP2 absorb 12, LEDGF integ inh 2 and Alpha artifact -6%.
CCN(CC)CCNc1cc(C)nc2c1C(=O)C(=O)C=C2N1CCCCC1 was read as MBD2 DNA inh -13, Casp6 inh -53, UHRF1 MBD2 ctr -8, NSD2 HMT inh 118*, TDP2 absorb -5, LEDGF integ inh -5 and Alpha artifact 1%.
`O=C(Nc1nnc(SCc2cccc3ccccc23)s1)C1COc2ccccc2O1` (stereo not drawn) gave MBD2 DNA inh 4, Casp6 inh -3, UHRF1 MBD2 ctr 6, NSD2 HMT inh 63*, TDP2 absorb 7, LEDGF integ inh 0 and Alpha artifact -1%.
For CCOC(=O)CNC(=O)N1CCC(CCC(=O)N(C)Cc2ccccc2)CC1 the results were MBD2 DNA inh 7, Casp6 inh -1, UHRF1 MBD2 ctr 4, NSD2 HMT inh 65*, TDP2 absorb -15, LEDGF integ inh -4 and Alpha artifact 4%.
Screening COc1ccc(CNC(=O)c2nnn(-c3cccc(C(F)(F)F)c3)c2N)cc1 returned MBD2 DNA inh 6, Casp6 inh 14, UHRF1 MBD2 ctr 2, NSD2 HMT inh 51*, TDP2 absorb 1, LEDGF integ inh -3 and Alpha artifact 2%.
`CS(=O)(=O)N1CCN(c2ccccc2NC(=O)c2cccc3ccccc23)CC1` gave MBD2 DNA inh -2, UHRF1 MBD2 ctr -1, NSD2 HMT inh 16, TDP2 absorb -11 and LEDGF integ inh 2.
CCCCC(=O)OCc1cn(-c2ccc(Cl)cc2)nn1 was read as MBD2 DNA inh 3, UHRF1 MBD2 ctr 1, NSD2 HMT inh 121*, TDP2 absorb -10, LEDGF integ inh 0 and Alpha artifact 6%.
`COc1cccc(NC(=O)C[C@H]2CC[C@@H]3[C@H](COc4ccc(NC(=O)C5CCOCC5)cc4C(=O)N3C)O2)c1` gave Casp6 inh -1.
For O=C(N/N=C/c1ccc([N+](=O)[O-])o1)C1CCCC1 the results were MBD2 DNA inh -8, Casp6 inh 23, UHRF1 MBD2 ctr -4, NSD2 HMT inh 6, TDP2 absorb -1 and LEDGF integ inh 2.
`CC(=O)N1CCN(Cc2nc3cc(NC(=O)Cn4nc(C)c5ccccc5c4=O)ccc3n2C)CC1` gave MBD2 DNA inh -3, UHRF1 MBD2 ctr 1, NSD2 HMT inh 60*, TDP2 absorb -4, LEDGF integ inh -1 and Alpha artifact 3%.
`CO[C@H]1CN(C)C(=O)c2cc(NC(C)=O)ccc2OC[C@@H](C)N(CCc2ccccc2)C[C@@H]1C` gave Casp6 inh -2.
Screening COC(=O)[C@H](C)NC(=O)c1cc2c(cn1)[nH]c1ccccc12 returned MBD2 DNA inh 4, Casp6 inh -3, UHRF1 MBD2 ctr 0, NSD2 HMT inh -1, TDP2 absorb 5 and LEDGF integ inh -1.
For COc1ccc(S(=O)(=O)N2CCOCC2)cc1C(=O)NCc1ccccc1CN1CCCC1 the results were MBD2 DNA inh -4, Casp6 inh -7, UHRF1 MBD2 ctr -2, NSD2 HMT inh 3, TDP2 absorb 2 and LEDGF integ inh 0.
Screening CC(=O)N1CC2(C1)[C@H](c1ccc(-c3ccccc3C)cc1)[C@@H](CO)N2C(=O)CC1CC1 returned Casp6 inh 1.
